No end group written: not given here. *: point of attachment. X1 = S‑(2,3-bis(palmitoyloxy)-(2R)-propyl)‑R‑cysteinyl, CCCCCCCCCCCCCCCC(=O)OC[C@H](CSC[C@H](N)C(=O)*)OC(=O)CCCCCCCCCCCCCCC
How the values were obtained:
human TLR2 = human TLR2 (Homo sapiens, UniProt O60603); experiment: human TLR2-specific NF-κB reporter gene assay; format: cell-based; conditions: for EC50: hTLR2-Agonistic Activity (EC50 in nM), human TLR2-specific reporter gene assay; for hTLR2-specific agonistic activity: reporter gene assays
Chain of human TLR2 (O60603 21-784): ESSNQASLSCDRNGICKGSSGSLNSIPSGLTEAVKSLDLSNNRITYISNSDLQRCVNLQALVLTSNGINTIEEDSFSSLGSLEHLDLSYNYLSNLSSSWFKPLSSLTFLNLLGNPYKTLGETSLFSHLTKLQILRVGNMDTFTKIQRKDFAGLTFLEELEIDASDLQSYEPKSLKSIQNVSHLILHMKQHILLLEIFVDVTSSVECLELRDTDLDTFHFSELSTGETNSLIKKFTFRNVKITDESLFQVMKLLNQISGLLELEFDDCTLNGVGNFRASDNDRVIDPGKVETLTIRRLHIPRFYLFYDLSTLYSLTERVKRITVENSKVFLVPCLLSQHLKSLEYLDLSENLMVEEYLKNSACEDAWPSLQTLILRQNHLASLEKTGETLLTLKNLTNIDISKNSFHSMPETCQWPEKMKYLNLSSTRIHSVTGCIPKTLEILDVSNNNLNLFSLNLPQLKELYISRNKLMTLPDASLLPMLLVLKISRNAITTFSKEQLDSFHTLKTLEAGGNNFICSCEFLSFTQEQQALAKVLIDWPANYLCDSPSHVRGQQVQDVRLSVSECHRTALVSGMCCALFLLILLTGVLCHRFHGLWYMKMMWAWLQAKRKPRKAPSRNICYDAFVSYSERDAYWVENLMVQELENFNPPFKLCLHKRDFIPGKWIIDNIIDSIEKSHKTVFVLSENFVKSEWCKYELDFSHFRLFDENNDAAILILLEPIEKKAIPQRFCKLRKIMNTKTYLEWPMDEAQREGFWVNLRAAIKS

aqueous solubility = format: physicochemical; conditions: water
[1] = stability of aqueous stocks / accelerated stability testing; format: physicochemical; conditions: for stability of aqueous stocks: aqueous stocks on storage
patients = conditions: cited from earlier work
rabbit models = conditions: cited from earlier work
[2] = test system: murine models of immunization; conditions: cited from earlier work
[3] = test system: ex vivo human blood models; conditions: cited from earlier work
rabbits = experiment: safety evaluation in rabbits; format: in vivo, rabbit
How it was run: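 Rabbits (n=3 per group) received test compound 100 μg/dose, LPS 1 μg/dose (positive control) or saline vehicle. Doses were in sterile saline without excipients, 0.5 mL, as an i.v. bolus into the marginal ear vein. Blood was drawn from the contralateral ear at 0, 2 and 6 h for total/differential leukocytes, band forms, hemoglobin and MCH. Core temperature was logged by rectal thermistor probe.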

[4] = test system: granulocytes and monocytes in human whole blood; experiment: CD11b upregulation by flow cytometry in whole human blood; format: cell-based; conditions: 1 h
How it was run: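 Heparin-anticoagulated whole blood from healthy volunteers was added to serial dilutions of test compound, with reference compounds and fRPMI negative controls, then held 1 h at 37 °C. Cells were stained with CD11b-PE/CD14-APC for 30 min at 4 °C in the dark, then lysed/fixed and washed twice in saline. 100,000 gated events were acquired. Granulocytes were gated by forward/side scatter, monocytes by CD14.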

human PBMCs = experiment: 41-plex chemokine/cytokine immunoassay in hPBMC; format: cell-based; conditions: 12 h, 41-plex immunoassay
How it was run: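 Fresh human PBMCs were isolated on Ficoll-Hypaque gradients from venipuncture blood. Cells were plated at 10⁵ per well, stimulated 12 h with graded concentrations of test compound, with LPS as reference. Supernatants were collected by centrifugation and assayed in duplicate for 41 cytokines/chemokines by magnetic bead multiplex; intra-assay CV was 4–8%. Data are means of duplicates from a representative experiment.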

[5] = test system: human PBMCs or human whole blood; experiment: proinflammatory cytokine induction, 5-plex cytometric bead assays; format: cell-based; conditions: 5-plex cytometric bead assays (data not shown)
[6] = single i.v. bolus, 38 100 μg, LPS 1 μg

Row | Compound | EC50 (human TLR2) [nM] | aqueous solubility (aqueous solubility) | hTLR2-specific agonistic activity (human TLR2) | also measured
1 | CCCCCCCCCCCCCCCC(=O)OCCSC[C@H](NC(C)=O)C(=O)N[C@@H](COS(=O)(=O)O)C(=O)OC [Compound 13, 2-(((R)-2-Acetamido-3-(((S)-1-methoxy-1-oxo-3-(sulfooxy)propan-2-yl)amino)-3-oxopropyl)thio)ethyl palmitate] | 5.84 | highly water soluble | retained hTLR2-specific agonistic activity | 
2 | CCCCCCCCCCCCCCCC(=O)NCCSC[C@H](NC(C)=O)C(=O)N[C@@H](CO)C(=O)OC [Compound 22, (S)-Methyl 2-((R)-2-acetamido-3-((2-palmitamidoethyl)thio)propanamido)-3-hydroxypropanoate] | 12.8 |  |  | 
3 | CCCCCCCCCCCCCCCCn1cc(CCSC[C@H](NC(C)=O)C(=O)N[C@@H](CO)C(=O)OC)nn1 [Compound 27, (S)-Methyl 2-((R)-2-acetamido-3-((2-(1-hexadecyl-1H-1,2,3-triazol-4-yl)ethyl)thio)propanamido)-3-hydroxypropanoate] | 1020 |  |  | 
4 | CCCCCCCCCCCCCCCC(=O)OCCSC[C@H](NC(C)=O)C(=O)N[C@@H](COC(=O)[C@@H](N)CCCCN)C(=O)OC [Compound 12, 2-(((R)-2-Acetamido-3-(((S)-3-(((S)-2,6-diaminohexanoyl)oxy)-1-methoxy-1-oxopropan-2-yl)amino)-3-oxopropyl)thio)ethyl palmitate] | 1.5 | highly water soluble | retained hTLR2-specific agonistic activity | stability of aqueous stocks [1]: found to be unstable
5 | S-[2,3-bis(palmitoyloxy)-(2R)-propyl]-R-cysteinyl-GNNDESNISFKEK (X1-GNNDESNISFKEK) [Compound 1] |  |  |  | well tolerated dose, intra-tumoral injection (patients; ten patients with pancreas carcinomas, 20–30 μg injected during surgery): up to 20 μg; systemic side effects, intra-tumoral injection (patients; ten patients with pancreas carcinomas, 20–30 μg): no systemic side effects were noted; systemic side effects, application on punch biopsy skin lesions (patients; twelve patients, 0.125–1.0 μg): other than transient and self-limited erythema, no systemic side effects were noted
6 | CCCCCCCCCCCCCCCC(=O)OCC(CSC[C@H](N)C(=O)N[C@@H](CO)C(=O)O)OC(=O)CCCCCCCCCCCCCCC (mixture of isomers) [Compound 2, S-[2,3-bis(palmitoyloxy)-(2RS)-propyl]-R-cysteinyl-S-serine] |  |  |  | local reactogenicity and pyrogenicity (rabbit models): devoid of; adjuvanticity [2]: potently adjuvantic; levels of proinflammatory mediators such as TNF-α, IL-1β and IL-18 ([3]; earlier findings): virtually undetectable levels; pro-inflammatory activity (TNF-α, IL-1β, IL-6, IL-8 production) ([3]; ex vivo human blood models): devoid of any detectable pro-inflammatory activity
7 | CCCCCCCCCCCCCCCCOC(=O)NCCSC[C@H](NC(C)=O)C(=O)N[C@@H](CO)C(=O)NCCCN(C)C [Compound 38, Hexadecyl ((8S,11R)-11-acetamido-8-(hydroxymethyl)-2-methyl-7,10-dioxo-13-thia-2,6,9-triazapentadecan-15-yl)carbamate] | 0.25 |  |  | pyrogenicity (febrile response, core temperature) (rabbits; [6]): did not induce any such effects; total leukocyte and lymphocyte counts in peripheral blood (rabbits; [6]): did not induce any such effects; observable adverse effects, dose-escalation study (rabbits; up to 100 μg/animal, intramuscular or intravenous bolus): did not result in any observable adverse effects; chemical stability under accelerated stability testing conditions ([1]; accelerated stability testing): retained excellent chemical stability; CD11b upregulation in monocytes ([4]; CD14+ gated): strong monocytic CD11b upregulation; CD11b upregulation in neutrophils (granulocytes) ([4]; relative to 2): upregulated CD11b very potently; chemokine induction (MCP-1, MCP-3, MDC, IL-8) (human PBMCs): prominent biphasic induction; solubility (aqueous solubility): > 10000 µg/mL; proinflammatory cytokine signatures [5]: could not detect any significant proinflammatory cytokine signatures
8 | CCCCCCCCCCCCCc1cn(CCSC[C@H](NC(C)=O)C(=O)N[C@@H](CO)C(=O)OC)nn1 [Compound 24, (S)-Methyl 2-((R)-2-acetamido-3-((2-(4-tridecyl-1H-1,2,3-triazol-1-yl)ethyl)thio)propanamido)-3-hydroxypropanoate] | 290 |  |  | 

More lines, in order of falling EC50 (human TLR2), values ahead:

Row | EC50 (human TLR2) [nM] | aqueous solubility (aqueous solubility) | Compound | hTLR2-specific agonistic activity (human TLR2) | also measured
9 | 1.5 | highly water soluble | CCCCCCCCCCCCCCCC(=O)OCCSC[C@H](NC(C)=O)C(=O)N[C@@H](CCCCN)C(=O)OC [Compound 10, 2-(((R)-2-Acetamido-3-(((S)-6-amino-1-methoxy-1-oxohexan-2-yl)amino)-3-oxopropyl)thio)ethyl palmitate] |  | stability of aqueous stocks [1]: significant loss of activity of aqueous stocks in less than a week
10 | 0.75 |  | CCCCCCCCCCCCCCCC(=O)OCCSC[C@H](NC(C)=O)C(=O)N[C@@H](COC(=O)c1cccnc1)C(=O)OC [Compound 15, (S)-2-((R)-2-Acetamido-3-((2-(palmitoyloxy)ethyl)thio)propanamido)-3-methoxy-3-oxopropyl nicotinate] | retained hTLR2-specific agonistic activity | 
11 | 0.65 | highly water soluble | CCCCCCCCCCCCCCCC(=O)OCCSC[C@H](NC(C)=O)C(=O)N[C@@H](COC(=O)CCC(=O)O)C(=O)OC [Compound 14, (7S,10R)-10-Acetamido-7-(methoxycarbonyl)-4,9,16-trioxo-5,15-dioxa-12-thia-8-azahentriacontan-1-oic acid] | retained hTLR2-specific agonistic activity | 
12 | 0.065 |  | CCCCCCCCCCCCCCCCOC(=O)NCCSC[C@H](NC(C)=O)C(=O)N[C@@H](CO)C(=O)OC [Compound 34, (2S,5R)-Methyl 5-acetamido-2-(hydroxymethyl)-4,11-dioxo-12-oxa-7-thia-3,10-diazaoctacosan-1-oate] |  | 

From publication PMC3844559 (Journal of medicinal chemistry, 2013)
